# H69AR growth 86K: growth inhibitors of human H69AR lung tumor cells; H69AR lung tumor viability, ATP luminescence, 72 h; stronger effect = lower value; viability, % at 10 µM; hit rate 6% among 85,000; AID 598;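 active = viability at or below 40%; inactive = viability above 40%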;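 also: multidrug resistant small cell line overexpressing MRP-1 efflux transporter; 100% = mean luminescence of untreated control wells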
# Jurkat viability: reduces viability or proliferation of Jurkat cells; Jurkat E6.1 viability, ATP luminescence, 48 h; inhibition, % at 4 µM; hit rate 1.2% among 56,000;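 active = inhibition above the mean inhibition of all tested compounds plus 3 SD, cut at about 28% in these data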
# Lung fibro prol: blocks proliferation of human lung fibroblasts | viability, % at 10 µM | hit rate 1.1% among 85,000 | LL 47 human lung fibroblast viability, ATP luminescence; stronger effect = lower value;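 active = viability at or below 50% in the single dose screen; inactive = viability above 50%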;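 also: compound exposure lasted 72 h before the ATP readout; 100% = median luminescence of untreated cell-only wells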
#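 Material: human lung fibroblast line LL 47, low passage; Evaluation: viability percentage against median untreated-cell control; Buffer or medium: 15% FBS in IMEM; Incubation: 72 h compound exposure at 37 °C after overnight plating; Dosing: 0.1% DMSO in all compound wells; Measured by: CellTiter-Glo luminescence.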
# HUVEC inhibit: human endothelial cell proliferation inhibition; hit rate 1.1% among 86,000; viability, % at 10 µM (by protocol); HUVEC proliferation, CellTiter-Glo luminescence, 72 h; stronger effect = lower value;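 active = viability at or below 30%; inactive = viability above 30%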;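 also: 100% = median luminescence of DMSO-only cell control wells on each plate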
# Active calls of the source: *; x = no result shown. Sampled rows, rich in hits. Any-hit rate of the full collection: about 6.4%.
SMILES,H69AR growth 86K,Jurkat viability,Lung fibro prol,HUVEC inhibit
COc1ccc(OC)c(/C=N/NC(=O)c2cc[n+](CC(=O)c3ccccc3)cc2)c1,60,x,101,93
COC(=O)c1oc2ccc(Br)cc2c1NC(=O)c1ccccc1,30*,1,81,85
Cc1cccc(NC(=O)CSc2nnc(-c3ccc(S(=O)(=O)N4CCOCC4)cc3)n2C)c1,83,-4,92,96
COc1ccc(CNCc2cc3c(C(C)(C)C)nn(-c4ccccc4)c3[nH]c2=O)cc1,24*,x,69,72
CCOC(=O)C1=C(C)N(C)C(=O)NC1c1c(C)nn(-c2ccc(C)cc2)c1Cl (configuration not stated),31*,x,90,88
O=C(OCN1C(=O)c2ccccc2C1=O)C1CCCCC1,96,0,107,95
CN(Cc1nc(-c2ccncc2)no1)S(=O)(=O)c1ccc(Br)cc1,83,13,98,92
Cc1onc(-c2ccccc2)c1C(=O)NC(C)C1CCCO1 (configuration not stated),99,4,95,87
O=C(Nn1c(=O)[nH]c2ccccc2c1=O)c1ccco1,100,x,104,98
N#Cc1c(N)n(CCc2ccc(F)cc2)c2nc3ccccc3nc12,71,x,99,97
C=CCOC(=O)C1=C(C)Nc2nnnn2C1c1cccs1 (configuration not stated),42,x,93,108
O=C(Nc1ccccc1-c1nc2ccccc2s1)c1ccc(Br)o1,15*,x,96,47
O=C(CN1C(=O)CCC1=O)Nc1ccc(Br)cc1,40*,-1,102,88
CCCOc1c(OC)cccc1C1CC(=O)Nc2cc(OC)c(OC)c(OC)c21 (configuration not stated),86,3,88,58
O=C(Nc1ccccc1)N1CCCC(c2nc(-c3cccs3)no2)C1 (configuration not stated),85,-1,102,95
CC1(C)C(=O)OC(c2cccs2)C(C)(C)C1=O (configuration not stated),98,9,90,94
c1csc(-c2nc3ccccc3[nH]2)c1,95,-3,101,99
COc1ccc2nc(SCC(=O)N3CCN(c4ccccc4F)CC3)c(C#N)cc2c1,52,x,107,97
COc1ccc(C2C3=C(CCCC3=O)Nc3nc4ccccc4n32)cc1OC (configuration not stated),94,0,96,91
CC(CC(C)C(=O)Nc1ccccc1C(C)(C)C)C(=O)O (configuration not stated),113,x,99,105
CCC(=O)N1CCc2cc(S(=O)(=O)N3CCN(c4ccccn4)CC3)ccc21,89,x,94,118
Cc1cccc(NCN2C(=O)c3ccccc3C2=O)c1,96,x,99,95
N#CC1=C(N)N(c2ccccc2)C2=C(C(=O)CCC2)C1c1ccsc1 (configuration not stated),27*,12,94,94
O=c1/c(=C\c2cccnc2)sc2nc3ccccc3n12,73,-3,103,84
C=CCn1c(SCC(=O)Nc2ccccc2C)nc2sc(C)c(C)c2c1=O,31*,x,93,83
SMILES,H69AR growth 86K,Jurkat viability,Lung fibro prol,HUVEC inhibit
O=C(Nc1nc(-c2nc3ccccc3s2)cs1)c1ccco1,83,4,97,76
COc1ccccc1N1CCN(C(=O)C2c3ccccc3Oc3ccccc32)CC1,30*,70*,58,39
CC1CCC(C(C)C)C2=C1C(C#N)(C#N)C(C#N)(C#N)C(c1ccccc1)N2 (configuration not stated),0.0*,x,32*,28*
COc1cc(-c2nc(-c3ccc4c(c3)-c3ccccc3S4(=O)=O)c(-c3ccccc3)[nH]2)cc(OC)c1O,43,x,66,58
COc1ccc(-c2cc(C(F)(F)F)n3nc(C(=O)NCc4ccco4)c(Cl)c3n2)cc1,37*,x,71,53
O=C(c1ccc(Cl)c(S(=O)(=O)Nc2ccc(F)cc2)c1)N1CCN(c2ccccn2)CC1,36*,x,99,74
Cc1nc2ccccc2n1CC(=O)OCC(=O)NCCc1ccccc1,96,x,116,103
C/C(=N\NC(=O)c1[nH]c2c([N+](=O)[O-])cc(C)cc2c1-c1ccccc1)c1cccnc1,46,x,100,85
CC(=O)c1c(C)nc(-c2ccc(Cl)cc2)nc1NC(=O)C(C)C,105,10,92,82
CCOc1cc(-c2cc(-c3ccc(N)cc3)nc(N)c2C#N)ccc1O,3.6*,-5,95,66
CCOc1ccc2nc(NC(=O)C3CCN(S(=O)(=O)c4cnc[nH]4)CC3)sc2c1,58,11,88,88
CCOC(=O)c1sc(NC(=O)CSc2nnnn2-c2ccc(C)c(C)c2)nc1C,82,-2,97,18*
COc1ccc(OC)c(C2=Nn3c(nnc3-c3ccco3)SC2)c1,54,x,83,78
Cc1ccc2nc(NC(=O)CN(C)S(=O)(=O)c3ccc(Br)s3)sc2c1,21*,x,97,57
CC(C)n1c(SCC(=O)N2CCCc3ccccc32)nc2c1c(=O)n(C)c(=O)n2C,93,-6,91,107
COc1ccc(C2CC(c3ccc(Cl)c(Cl)c3)Nc3nc(N)nn32)cc1 (configuration not stated),34*,3,94,84
CC(C)=C(C#N)c1nc2ccccc2s1,x,-6,x,x
Cc1nc(C)c(-c2csc(NCc3ccco3)n2)s1,93,-1,97,95
Cc1sc2nc(SCC(=O)c3cccs3)n(Cc3ccco3)c(=O)c2c1C,59,-7,84,24*

# High-throughput results (PubChem)
